Data taken from ChEMBL document CHEMBL4689842, “EUbOPEN Chemogenomics Library wave 1” (2021).
“And” between values parts separate entries of the source, which are not always exact repeats. Identical values can stand only once.

System: Fibroblast
Assay: Multiplex assay against human fibroblast
Type: toxicity, cell-based
Summary of the method: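 Phenotypes for tubulin, mitochondrial mass and membrane permeability are expressed as per cents of healthy-nucleus cells. Cells were stained live at seeding with Hoechst33342, BioTracker Green Microtubule Cytoskeleton Dye, MitoTracker Red and Annexin V Alexa Fluor 680, then imaged after compound addition on a CQ1 microscope at 37°C and 5% CO2. Machine-learning gating in CellPathfinder separated Hoechst high-intensity objects from normal cells, divided normal cells by nuclear state (healthy, pyknosed, fragmented) and divided pyknosed cells into mitotic or apoptotic.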

[1] = 12 h, 1 µM, compound concentration 1 uM, replicate 1
[2] = 12 h, 1 µM, compound concentration 1 uM, replicate 2
[3] = 12 h, 10 µM, compound concentration 10 uM, replicate 1
[4] = 12 h, 10 µM, compound concentration 10 uM, replicate 2
[5] = 24 h, 1 µM, compound concentration 1 uM, replicate 1
[6] = 24 h, 1 µM, compound concentration 1 uM, replicate 2
[7] = 24 h, 10 µM, compound concentration 10 uM, replicate 1
[8] = 24 h, 10 µM, compound concentration 10 uM, replicate 2
[9] = 48 h, 1 µM, compound concentration 1 uM, replicate 1
[10] = 48 h, 1 µM, compound concentration 1 uM, replicate 2
[11] = 48 h, 10 µM, compound concentration 10 uM, replicate 1
[12] = 48 h, 10 µM, compound concentration 10 uM, replicate 2

SMILES: c1cn2cc(-c3ccc4cn[nH]c4c3)nc(Nc3ccc(N4CCOCC4)cc3)c2n1 [ENTOSPLETINIB]
- Population Apoptotic (%) [1]: 60%
- Population Fragmented Nuclei (%) [1]: 23%
- Population Healthy Nuclei (%) [1]: 36%
- Population Hoechst High Intensity Objects (%) [1]: 14%
- Population Membrane Permeable-Phenotype (%) [1]: 20%
- Population Mitochondria Different-Phenotype (%) [1]: 12%
- Population Mitotic Cells (%) [1]: 39%
- Population Normal (%) [1]: 85%
- Population Pyknosed Nuclei (%) [1]: 40%
- Population Tubulin-Different-Phenotype (%) [1]: 52%
- Total Cell Count [1]: 81
- Population Apoptotic (%) [2]: 40%
- Population Fragmented Nuclei (%) [2]: 16%
- Population Healthy Nuclei (%) [2]: 73%
- Population Hoechst High Intensity Objects (%) [2]: 5%
- Population Membrane Permeable-Phenotype (%) [2]: 10%
- Population Mitochondria Different-Phenotype (%) [2]: 23%
- Population Mitotic Cells (%) [2]: 60%
- Population Normal (%) [2]: 94%
- Population Pyknosed Nuclei (%) [2]: 9%
- Population Tubulin-Different-Phenotype (%) [2]: 25%
- Total Cell Count [2]: 59
- Population Apoptotic (%) [3]: 51%
- Population Fragmented Nuclei (%) [3]: 24%
- Population Healthy Nuclei (%) [3]: 3%
- Population Hoechst High Intensity Objects (%) [3]: 41%
- Population Membrane Permeable-Phenotype (%) [3]: 14%
- Population Mitochondria Different-Phenotype (%) [3]: 4%
- Population Mitotic Cells (%) [3]: 48%
- Population Normal (%) [3]: 58%
- Population Pyknosed Nuclei (%) [3]: 72%
- Population Tubulin-Different-Phenotype (%) [3]: 23%
- Total Cell Count [3]: 1163
- Population Apoptotic (%) [4]: 92%
- Population Fragmented Nuclei (%) [4]: 30%
- Population Healthy Nuclei (%) [4]: 2%
- Population Hoechst High Intensity Objects (%) [4]: 25%
- Population Membrane Permeable-Phenotype (%) [4]: 21%
- Population Mitochondria Different-Phenotype (%) [4]: 82%
- Population Mitotic Cells (%) [4]: 7%
- Population Normal (%) [4]: 74%
- Population Pyknosed Nuclei (%) [4]: 67%
- Population Tubulin-Different-Phenotype (%) [4]: 78%
- Total Cell Count [4]: 56
- Population Apoptotic (%) [5]: 60%
- Population Fragmented Nuclei (%) [5]: 25%
- Population Healthy Nuclei (%) [5]: 57%
- Population Hoechst High Intensity Objects (%) [5]: 11%
- Population Membrane Permeable-Phenotype (%) [5]: 23%
- Population Mitochondria Different-Phenotype (%) [5]: 7%
- Population Mitotic Cells (%) [5]: 40%
- Population Normal (%) [5]: 88%
- Population Pyknosed Nuclei (%) [5]: 16%
- Population Tubulin-Different-Phenotype (%) [5]: 51%
- Total Cell Count [5]: 102
- Population Apoptotic (%) [6]: 14%
- Population Fragmented Nuclei (%) [6]: 14%
- Population Healthy Nuclei (%) [6]: 74%
- Population Hoechst High Intensity Objects (%) [6]: 4%
- Population Membrane Permeable-Phenotype (%) [6]: 17%
- Population Mitochondria Different-Phenotype (%) [6]: 15%
- Population Mitotic Cells (%) [6]: 85%
- Population Normal (%) [6]: 95%
- Population Pyknosed Nuclei (%) [6]: 11%
- Population Tubulin-Different-Phenotype (%) [6]: 21%
- Total Cell Count [6]: 78
- Population Apoptotic (%) [7]: 48%
- Population Fragmented Nuclei (%) [7]: 22%
- Population Healthy Nuclei (%) [7]: 3%
- Population Hoechst High Intensity Objects (%) [7]: 44%
- Population Membrane Permeable-Phenotype (%) [7]: 23%
- Population Mitochondria Different-Phenotype (%) [7]: 4%
- Population Mitotic Cells (%) [7]: 51%
- Population Normal (%) [7]: 55%
- Population Pyknosed Nuclei (%) [7]: 74%
- Population Tubulin-Different-Phenotype (%) [7]: 47%
- Total Cell Count [7]: 1126
- Population Apoptotic (%) [8]: 89%
- Population Fragmented Nuclei (%) [8]: 33%
- Population Healthy Nuclei (%) [8]: 2%
- Population Hoechst High Intensity Objects (%) [8]: 26%
- Population Membrane Permeable-Phenotype (%) [8]: 8%
- Population Mitochondria Different-Phenotype (%) [8]: 36%
- Population Mitotic Cells (%) [8]: 10%
- Population Normal (%) [8]: 73%
- Population Pyknosed Nuclei (%) [8]: 64%
- Population Tubulin-Different-Phenotype (%) [8]: 20%
- Total Cell Count [8]: 65
- Population Apoptotic (%) [9]: 75%
- Population Fragmented Nuclei (%) [9]: 29%
- Population Healthy Nuclei (%) [9]: 65%
- Population Hoechst High Intensity Objects (%) [9]: 15%
- Population Membrane Permeable-Phenotype (%) [9]: 18%
- Population Mitochondria Different-Phenotype (%) [9]: 6%
- Population Mitotic Cells (%) [9]: 25%
- Population Normal (%) [9]: 84%
- Population Pyknosed Nuclei (%) [9]: 4%
- Population Tubulin-Different-Phenotype (%) [9]: 39%
- Total Cell Count [9]: 104
- Population Apoptotic (%) [10]: 33%
- Population Fragmented Nuclei (%) [10]: 28%
- Population Healthy Nuclei (%) [10]: 68%
- Population Hoechst High Intensity Objects (%) [10]: 11%
- Population Membrane Permeable-Phenotype (%) [10]: 9%
- Population Mitochondria Different-Phenotype (%) [10]: 1%
- Population Mitotic Cells (%) [10]: 66%
- Population Normal (%) [10]: 88%
- Population Pyknosed Nuclei (%) [10]: 2%
- Population Tubulin-Different-Phenotype (%) [10]: 50%
- Total Cell Count [10]: 116
- Population Apoptotic (%) [11]: 43%
- Population Fragmented Nuclei (%) [11]: 14%
- Population Healthy Nuclei (%) [11]: 4%
- Population Hoechst High Intensity Objects (%) [11]: 47%
- Population Membrane Permeable-Phenotype (%) [11]: 14%
- Population Mitochondria Different-Phenotype (%) [11]: 0%
- Population Mitotic Cells (%) [11]: 56%
- Population Normal (%) [11]: 52%
- Population Pyknosed Nuclei (%) [11]: 80%
- Population Tubulin-Different-Phenotype (%) [11]: 17%
- Total Cell Count [11]: 1093
- Population Apoptotic (%) [12]: 82%
- Population Fragmented Nuclei (%) [12]: 24%
- Population Healthy Nuclei (%) [12]: 6%
- Population Hoechst High Intensity Objects (%) [12]: 64%
- Population Membrane Permeable-Phenotype (%) [12]: 12%
- Population Mitochondria Different-Phenotype (%) [12]: 12%
- Population Mitotic Cells (%) [12]: 17%
- Population Normal (%) [12]: 35%
- Population Pyknosed Nuclei (%) [12]: 69%
- Population Tubulin-Different-Phenotype (%) [12]: 46%
- Total Cell Count [12]: 1794

SMILES: Cn1cncc1[C@@](O)(COc1ccc(C#N)cc1-c1ccc(OC(F)(F)F)cc1)c1ccc(C#N)cc1 [A-108]
- Population Apoptotic (%) [3]: 53% and 83%
- Population Fragmented Nuclei (%) [3]: 39% and 19%
- Population Healthy Nuclei (%) [3]: 44% and 66%
- Population Hoechst High Intensity Objects (%) [3]: 15% and 12%
- Population Membrane Permeable-Phenotype (%) [3]: 23% and 8%
- Population Mitochondria Different-Phenotype (%) [3]: 20% and 7%
- Population Mitotic Cells (%) [3]: 46% and 16%
- Population Normal (%) [3]: 84% and 87%
- Population Pyknosed Nuclei (%) [3]: 15% and 14%
- Total Cell Count [3]: 192 and 337
- Population Apoptotic (%) [4]: 42% and 57%
- Population Fragmented Nuclei (%) [4]: 52% and 61%
- Population Healthy Nuclei (%) [4]: 34% and 26%
- Population Hoechst High Intensity Objects (%) [4]: 32%
- Population Membrane Permeable-Phenotype (%) [4]: 0% and 5%
- Population Mitotic Cells (%) [4]: 57% and 42%
- Population Normal (%) [4]: 67%
- Population Pyknosed Nuclei (%) [4]: 12% and 11%
- Population Tubulin-Different-Phenotype (%) [4]: 26% and 52%
- Total Cell Count [4]: 82 and 94
- Population Apoptotic (%) [7]: 54% and 58%
- Population Fragmented Nuclei (%) [7]: 40% and 16%
- Population Healthy Nuclei (%) [7]: 47% and 69%
- Population Hoechst High Intensity Objects (%) [7]: 11% and 16%
- Population Membrane Permeable-Phenotype (%) [7]: 3% and 7%
- Population Mitotic Cells (%) [7]: 45% and 41%
- Population Normal (%) [7]: 88% and 83%
- Population Pyknosed Nuclei (%) [7]: 14%
- Total Cell Count [7]: 216 and 318
- Population Apoptotic (%) [8]: 50% and 62%
- Population Fragmented Nuclei (%) [8]: 50%
- Population Healthy Nuclei (%) [8]: 43% and 37%
- Population Hoechst High Intensity Objects (%) [8]: 29% and 21%
- Population Membrane Permeable-Phenotype (%) [8]: 14% and 16%
- Population Mitochondria Different-Phenotype (%) [8]: 66% and 28%
- Population Mitotic Cells (%) [8]: 50% and 37%
- Population Normal (%) [8]: 70% and 78%
- Population Pyknosed Nuclei (%) [8]: 6% and 11%
- Population Tubulin-Different-Phenotype (%) [8]: 37% and 52%
- Total Cell Count [8]: 88 and 85
